Experimental data from ChEMBL document CHEMBL1153232, “Synthesis and screening of a CaaL peptide library versus FTase reveals a surprising number of substrates” (Bioorg Med Chem Lett, 2010).
Active and inactive are the calls of the source. No cut-off for these calls is given here. Peptide text beside a SMILES is read from it. * marks the point of attachment. Dansyl = CN(C)c1cccc2c(S(=O)(=O)*)cccc12

Legend:
[1] = target: Protein farnesyltransferase subunit beta (Homo sapiens) (UniProt P49356); experiment: Activity at FTase assessed as formation of farnesylated peptide after 60 mins by HPLC
Sequence of Protein farnesyltransferase subunit beta (Homo sapiens) (P49356 whole entry): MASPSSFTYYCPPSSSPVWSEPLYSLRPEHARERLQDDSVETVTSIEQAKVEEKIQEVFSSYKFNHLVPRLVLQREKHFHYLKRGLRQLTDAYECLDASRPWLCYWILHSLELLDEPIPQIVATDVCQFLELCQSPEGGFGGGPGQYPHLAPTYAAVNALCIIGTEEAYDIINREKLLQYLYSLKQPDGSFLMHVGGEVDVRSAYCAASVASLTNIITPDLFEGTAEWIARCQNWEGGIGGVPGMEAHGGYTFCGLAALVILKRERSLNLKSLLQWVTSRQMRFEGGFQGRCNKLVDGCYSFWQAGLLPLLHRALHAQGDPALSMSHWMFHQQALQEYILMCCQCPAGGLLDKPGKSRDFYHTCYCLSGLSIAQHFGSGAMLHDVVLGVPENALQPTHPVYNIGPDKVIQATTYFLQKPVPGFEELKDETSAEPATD
Method in brief: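 Peptide (3 μM) with 9 μM FPP and recombinant mammalian FTase (0.05 μM), incubated 60 min. HPLC scored conversion to farnesylated peptide: complete; nearly complete; 25% to 50%; less than 25%; no product.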

[2] = target: Protein farnesyltransferase subunit beta (Homo sapiens) (UniProt P49356); experiment: Substrate activity for FTase assessed as increase in fluorescence by spectrofluorimetry in presence of farnesyl diphosphate relative to DnGCVLS; set-up: concentration or dose not given beside the values
[3] = target: Protein farnesyltransferase subunit beta (Homo sapiens) (UniProt P49356); experiment: Ratio of kcat to km for FTase in presence of farnesyl diphosphate
Method in brief: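 Steady-state kinetics at saturating FPP (10 μM), 0.2-10 μM dansyl peptide, 20-100 nM FTase (at least 5-fold below peptide). Buffer: 50 mM HEPPSO pH 7.8, 5 mM TCEP, 5 mM MgCl2, 25 °C. Peptide preincubated 20 min in buffer, then FTase and FPP added. Fluorescence (ex 340, em 520 nm) followed over time and converted to kcat/KM.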

SMILES	Activity [1]	Activity [2]	Ratio [3]
CC(C)C[C@H](NC(=O)[C@H](C)NC(=O)[C@H](Cc1cnc[nH]1)NC(=O)[C@H](CS)NC(=O)CNS(=O)(=O)c1cccc2c(N(C)C)cccc12)C(=O)O (Dansyl-GCHAL-OH)	inactive	0%	
CC(C)C[C@H](NC(=O)[C@@H]1CCCN1C(=O)[C@H](CC(N)=O)NC(=O)[C@H](CS)NC(=O)CNS(=O)(=O)c1cccc2c(N(C)C)cccc12)C(=O)O (Dansyl-GCNPL-OH)	inactive	0%	
CC(C)C[C@H](NC(=O)[C@@H](NC(=O)[C@H](CC(C)C)NC(=O)[C@H](CS)NC(=O)CNS(=O)(=O)c1cccc2c(N(C)C)cccc12)C(C)C)C(=O)O (Dansyl-GCLVL-OH)		< 5%	
CC(C)C[C@H](NC(=O)[C@H](CCC(N)=O)NC(=O)[C@H](CO)NC(=O)[C@H](CS)NC(=O)CNS(=O)(=O)c1cccc2c(N(C)C)cccc12)C(=O)O (Dansyl-GCSQL-OH)	inactive	0%	
CC[C@H](C)[C@H](NC(=O)[C@@H](NC(=O)[C@H](CS)NC(=O)CNS(=O)(=O)c1cccc2c(N(C)C)cccc12)[C@@H](C)O)C(=O)N[C@@H](CC(C)C)C(=O)O (Dansyl-GCTIL-OH)	Active	45%	33 mM⁻¹ s⁻¹
CC(C)C[C@H](NC(=O)[C@H](CC(C)C)NC(=O)[C@@H](NC(=O)[C@H](CS)NC(=O)CNS(=O)(=O)c1cccc2c(N(C)C)cccc12)[C@@H](C)O)C(=O)O (Dansyl-GCTLL-OH)		0%	
CC(C)C[C@H](NC(=O)[C@H](CC(N)=O)NC(=O)[C@H](CCC(N)=O)NC(=O)[C@H](CS)NC(=O)CNS(=O)(=O)c1cccc2c(N(C)C)cccc12)C(=O)O (Dansyl-GCQNL-OH)	inactive	0%	
CC[C@H](C)[C@H](NC(=O)[C@H](C)NC(=O)[C@H](CS)NC(=O)CNS(=O)(=O)c1cccc2c(N(C)C)cccc12)C(=O)N[C@@H](CC(C)C)C(=O)O (Dansyl-GCAIL-OH)	Active	71%	27 mM⁻¹ s⁻¹
CC(C)C[C@H](NC(=O)[C@@H](NC(=O)[C@H](CO)NC(=O)[C@H](CS)NC(=O)CNS(=O)(=O)c1cccc2c(N(C)C)cccc12)[C@@H](C)O)C(=O)O (Dansyl-GCSTL-OH)	inactive	0%	
CC(C)C[C@H](NC(=O)[C@H](Cc1ccccc1)NC(=O)[C@H](CO)NC(=O)[C@H](CS)NC(=O)CNS(=O)(=O)c1cccc2c(N(C)C)cccc12)C(=O)O (Dansyl-GCSFL-OH)	inactive	0%	
CC(C)C[C@H](NC(=O)[C@H](C)NC(=O)[C@@H](NC(=O)[C@H](CS)NC(=O)CNS(=O)(=O)c1cccc2c(N(C)C)cccc12)[C@@H](C)O)C(=O)O (Dansyl-GCTAL-OH)	inactive	0%	
CC[C@H](C)[C@H](NC(=O)[C@H](CC(C)C)NC(=O)[C@H](CS)NC(=O)CNS(=O)(=O)c1cccc2c(N(C)C)cccc12)C(=O)N[C@@H](CC(C)C)C(=O)O (Dansyl-GCLIL-OH)	Active	< 5%	
CC(C)C[C@H](NC(=O)[C@@H](NC(=O)[C@H](CCCCN)NC(=O)[C@H](CS)NC(=O)CNS(=O)(=O)c1cccc2c(N(C)C)cccc12)C(C)C)C(=O)O (Dansyl-GCKVL-OH)		< 5%	
CC(C)C[C@H](NC(=O)[C@H](CC(C)C)NC(=O)[C@H](C)NC(=O)[C@H](CS)NC(=O)CNS(=O)(=O)c1cccc2c(N(C)C)cccc12)C(=O)O (Dansyl-GCALL-OH)		< 5%	
CC[C@H](C)[C@H](NC(=O)[C@H](CS)NC(=O)CNS(=O)(=O)c1cccc2c(N(C)C)cccc12)C(=O)N[C@H](C(=O)N[C@@H](CC(C)C)C(=O)O)[C@@H](C)CC (Dansyl-GCIIL-OH)	Active	101%	43 mM⁻¹ s⁻¹
CC(C)C[C@H](NC(=O)[C@@H](NC(=O)[C@H](CS)NC(=O)[C@H](CS)NC(=O)CNS(=O)(=O)c1cccc2c(N(C)C)cccc12)C(C)C)C(=O)O (Dansyl-GCCVL-OH)	Active	11%	7 mM⁻¹ s⁻¹
CC(C)C[C@H](NC(=O)CNC(=O)CNC(=O)[C@H](CS)NC(=O)CNS(=O)(=O)c1cccc2c(N(C)C)cccc12)C(=O)O (Dansyl-GCGGL-OH)	inactive	0%	
CC(C)C[C@H](NC(=O)[C@H](CS)NC(=O)CNC(=O)[C@H](CS)NC(=O)CNS(=O)(=O)c1cccc2c(N(C)C)cccc12)C(=O)O (Dansyl-GCGCL-OH)	inactive	0%	
CC(C)C[C@H](NC(=O)[C@H](CC(C)C)NC(=O)[C@H](CS)NC(=O)[C@H](CS)NC(=O)CNS(=O)(=O)c1cccc2c(N(C)C)cccc12)C(=O)O (Dansyl-GCCLL-OH)		< 5%	
CC(C)C[C@H](NC(=O)[C@H](CC(C)C)NC(=O)[C@H](CCCNC(=N)N)NC(=O)[C@H](CS)NC(=O)CNS(=O)(=O)c1cccc2c(N(C)C)cccc12)C(=O)O (Dansyl-GCRLL-OH)		< 5%	

SMILES	Activity [1]	Activity [2]	Ratio [3]
CC[C@H](C)[C@H](NC(=O)[C@H](CO)NC(=O)[C@H](CS)NC(=O)CNS(=O)(=O)c1cccc2c(N(C)C)cccc12)C(=O)N[C@@H](CC(C)C)C(=O)O (Dansyl-GCSIL-OH)	Active	18%	5 mM⁻¹ s⁻¹
CC(C)C[C@H](NC(=O)[C@H](Cc1ccc(O)cc1)NC(=O)[C@H](C)NC(=O)[C@H](CS)NC(=O)CNS(=O)(=O)c1cccc2c(N(C)C)cccc12)C(=O)O (Dansyl-GCAYL-OH)	inactive	0%	
CC[C@H](C)[C@H](NC(=O)[C@H](CS)NC(=O)CNS(=O)(=O)c1cccc2c(N(C)C)cccc12)C(=O)N[C@@H](CC(C)C)C(=O)N[C@@H](CC(C)C)C(=O)O (Dansyl-GCILL-OH)	Active	15%	8 mM⁻¹ s⁻¹
CC(C)C[C@H](NC(=O)[C@H](CC(C)C)NC(=O)[C@H](CC(C)C)NC(=O)[C@H](CS)NC(=O)CNS(=O)(=O)c1cccc2c(N(C)C)cccc12)C(=O)O (Dansyl-GCLLL-OH)		< 5%	
CC[C@H](C)[C@H](NC(=O)[C@@H]1CCCN1C(=O)[C@H](CS)NC(=O)CNS(=O)(=O)c1cccc2c(N(C)C)cccc12)C(=O)N[C@@H](CC(C)C)C(=O)O (Dansyl-GCPIL-OH)		< 5%	
CSCC[C@H](NC(=O)[C@H](CC(C)C)NC(=O)[C@H](CS)NC(=O)CNS(=O)(=O)c1cccc2c(N(C)C)cccc12)C(=O)N[C@@H](CC(C)C)C(=O)O (Dansyl-GCLML-OH)	Active	9%	8.1 mM⁻¹ s⁻¹
CC[C@H](C)[C@H](NC(=O)[C@H](CC(N)=O)NC(=O)[C@H](CS)NC(=O)CNS(=O)(=O)c1cccc2c(N(C)C)cccc12)C(=O)N[C@@H](CC(C)C)C(=O)O (Dansyl-GCNIL-OH)	Active	22%	12 mM⁻¹ s⁻¹
CC(C)C[C@H](NC(=O)[C@H](CC(C)C)NC(=O)[C@H](CCC(N)=O)NC(=O)[C@H](CS)NC(=O)CNS(=O)(=O)c1cccc2c(N(C)C)cccc12)C(=O)O (Dansyl-GCQLL-OH)	< 25%	0%	
CC(C)C[C@H](NC(=O)CNC(=O)[C@@H](NC(=O)[C@H](CS)NC(=O)CNS(=O)(=O)c1cccc2c(N(C)C)cccc12)C(C)C)C(=O)O (Dansyl-GCVGL-OH)	inactive	0%	
CC(C)C[C@H](NC(=O)[C@H](CCC(N)=O)NC(=O)CNC(=O)[C@H](CS)NC(=O)CNS(=O)(=O)c1cccc2c(N(C)C)cccc12)C(=O)O (Dansyl-GCGQL-OH)	inactive	0%	
CC(C)C[C@H](NC(=O)CNC(=O)[C@H](CC(C)C)NC(=O)[C@H](CS)NC(=O)CNS(=O)(=O)c1cccc2c(N(C)C)cccc12)C(=O)O (Dansyl-GCLGL-OH)	inactive	0%	
CC(C)C[C@H](NC(=O)[C@H](CC(C)C)NC(=O)[C@H](CO)NC(=O)[C@H](CS)NC(=O)CNS(=O)(=O)c1cccc2c(N(C)C)cccc12)C(=O)O (Dansyl-GCSLL-OH)	< 25%	0%	
CC(C)C[C@H](NC(=O)[C@H](CCCCN)NC(=O)[C@H](CCC(=O)O)NC(=O)[C@H](CS)NC(=O)CNS(=O)(=O)c1cccc2c(N(C)C)cccc12)C(=O)O (Dansyl-GCEKL-OH)	inactive	0%	
CSCC[C@H](NC(=O)[C@H](CS)NC(=O)CNS(=O)(=O)c1cccc2c(N(C)C)cccc12)C(=O)N[C@@H](CCC(=O)O)C(=O)N[C@@H](CC(C)C)C(=O)O (Dansyl-GCMEL-OH)	inactive	0%	
CC(C)C[C@H](NC(=O)[C@H](CO)NC(=O)[C@H](CS)NC(=O)[C@H](CS)NC(=O)CNS(=O)(=O)c1cccc2c(N(C)C)cccc12)C(=O)O (Dansyl-GCCSL-OH)	inactive	0%	
CC(C)C[C@H](NC(=O)[C@@H]1CCCN1C(=O)[C@H](Cc1cnc[nH]1)NC(=O)[C@H](CS)NC(=O)CNS(=O)(=O)c1cccc2c(N(C)C)cccc12)C(=O)O (Dansyl-GCHPL-OH)	inactive	0%	
CC(C)C[C@H](NC(=O)[C@H](CCC(N)=O)NC(=O)[C@H](CC(C)C)NC(=O)[C@H](CS)NC(=O)CNS(=O)(=O)c1cccc2c(N(C)C)cccc12)C(=O)O (Dansyl-GCLQL-OH)	< 25%	0%	
CC(C)C[C@H](NC(=O)[C@H](CC(C)C)NC(=O)[C@@H](NC(=O)[C@H](CS)NC(=O)CNS(=O)(=O)c1cccc2c(N(C)C)cccc12)C(C)C)C(=O)O (Dansyl-GCVLL-OH)		< 5%	
CC(C)C[C@H](NC(=O)[C@@H](NC(=O)[C@H](CO)NC(=O)[C@H](CS)NC(=O)CNS(=O)(=O)c1cccc2c(N(C)C)cccc12)C(C)C)C(=O)O (Dansyl-GCSVL-OH)		0%	
